Results reported in ChEMBL document CHEMBL4033780, “Lipidated Brartemicin Analogues Are Potent Th1-Stimulating Vaccine Adjuvants” (J Med Chem, 2018).
Calls of active or inactive are those of the source. The rule behind the calls is not given here.

Experiments:
[1] = target: T1, C-type lectin domain family 4 member E (Homo sapiens) (UniProt Q9ULY5); assay: Binding affinity to recombinant human mincle extracellular domain fused with human IgG Fc expressed in HEK293T cells at 0.1 nmol by ELISA; format: cell-based; conditions: HEK-293T
T1 sequence (whole entry): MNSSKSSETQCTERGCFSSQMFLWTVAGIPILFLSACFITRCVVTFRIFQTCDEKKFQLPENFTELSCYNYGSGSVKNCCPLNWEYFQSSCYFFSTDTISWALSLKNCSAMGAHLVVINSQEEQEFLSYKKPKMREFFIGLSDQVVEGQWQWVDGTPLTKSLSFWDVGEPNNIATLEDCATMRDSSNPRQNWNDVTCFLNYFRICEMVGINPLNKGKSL

BMDM [2] = assay: Immunostimulatory activity in mincle-/- C57BL/6 mouse GM-CSF derived BMDM assessed as increase in MIP2 release at […] after 24 hrs by sandwich ELISA method; format: functional, cell-based
Summary of the method: (§1)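 Wild-type or Mincle−/− C57BL/6 bone marrow was cultured 8 days with GM-CSF 50 ng/mL in complete RPMI. Macrophages were detached with Acutase and seeded on ligand-coated plates (0.1 or 1 nmol/well); LPS 100 ng/mL was used as comparator. Supernatant was taken at 24 h and TNF, IL-6, IL-1β and MIP-2 measured by sandwich ELISA. Representative of three experiments in triplicate (±SD).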

Mus musculus [3] = organism: Mus musculus; assay: Adjuvant activity in immunized C57BL/6 mouse assessed as increase in IL-17 production in spelnocytes at 0.3 umol treated with ovalbumin for 7 days followed by stimulation with OVA for 7 days and restimulation with OVA measured 24 to 48 hrs post OVA challenge; format: functional, cell-based
Summary of the method: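 C57BL/6 mice (8–12 wk) given s.c. oil-in-water emulsion (mineral oil/Tween-80/PBS 9:1:90) holding OVA 200 μg ± adjuvant 0.3 μmol; controls were OVA alone or no OVA. Footpad challenge with OVA 100 μg on day 7, spleens taken day 14. Splenocytes restimulated with OVA 10, 30 or 100 μg/mL. Cell number read at 450 nm after 3 h with a count reagent; IFN-γ and IL-17 measured by ELISA.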

Mus musculus [4] = organism: Mus musculus; assay: Adjuvant activity in immunized C57BL/6 mouse assessed as increase in OVA-specific IgG1 production in serum at 0.3 umol treated with ovalbumin for 7 days followed by stimulation with OVA for 7 days and restimulation with OVA measured 24 to 48 hrs post OVA challenge relative to control; format: functional
Summary of the method: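 Sera were taken on days 0, 7 and 14 from C57BL/6 mice sensitized s.c. with emulsion containing OVA 200 μg ± adjuvant 0.3 μmol and footpad-challenged with OVA on day 7. OVA-specific IgG, IgG1, IgG2b and IgG2c were measured by ELISA with HRP-coupled anti-mouse secondaries. EC50 was taken from absorbance at 450 nm plotted against log serum concentration.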

BMDM [5] = assay: Immunostimulatory activity in mincle-/- C57BL/6 mouse GM-CSF derived BMDM assessed as increase in IL-6 release at […] after 24 hrs by sandwich ELISA method; format: functional, cell-based; summary of the method: as §1
[6] = target: T2, C-type lectin domain family 4 member E (Mus musculus) (UniProt Q9R0Q8); assay: Binding affinity to recombinant mouse mincle extracellular domain fused with human IgG Fc expressed in HEK293T cells at 0.1 nmol by ELISA; format: cell-based; conditions: HEK-293T
T2 sequence (whole entry): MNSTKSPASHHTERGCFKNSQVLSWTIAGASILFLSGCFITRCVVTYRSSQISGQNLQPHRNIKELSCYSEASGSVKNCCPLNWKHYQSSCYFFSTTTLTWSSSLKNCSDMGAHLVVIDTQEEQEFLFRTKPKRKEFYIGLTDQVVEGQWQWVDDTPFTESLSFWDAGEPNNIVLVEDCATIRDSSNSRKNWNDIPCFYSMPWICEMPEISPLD

[7] = target: T2, C-type lectin domain family 4 member E (Mus musculus); assay: Agonist activity at mincle in wild type C57BL/6 mouse GM-CSF derived BMDM assessed as increase in IL-6 release at 0.1 to 1 nmol after 24 hrs by sandwich ELISA; summary of the method: as §1
BMDM [8] = assay: Immunostimulatory activity in mincle-/- C57BL/6 mouse GM-CSF derived BMDM assessed as increase in TNF release at […] after 24 hrs by sandwich ELISA method; format: functional, cell-based; summary of the method: as §1
Th1 = assay: Immunostimulatory activity in OT-2 TCR transgenic mouse CD4+ Th1 cells co-cultured with C57BL/6 mouse BMDM assessed as increase in IFNgamma release at 0.1 nmol after 48 hrs by ELISA; format: functional, cell-based
Summary of the method: (§2)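 OT-II CD4+ T cells (1×10^5) were cocultured with GM-CSF bone-marrow cells (1×10^4) on wells coated with glycolipid 0.1 nmol/well or isopropanol only, with OVA323–339 peptide at 0, 0.1 or 1 μM. Supernatant was collected after 48 h and IFN-γ and IL-17 measured by ELISA. Representative of two experiments in triplicate (±SD).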

BMDM [9] = assay: Immunostimulatory activity in mincle-/- C57BL/6 mouse GM-CSF derived BMDM assessed as increase in IL-1beta release at […] after 24 hrs by sandwich ELISA method; format: functional, cell-based; summary of the method: as §1
[10] = target: T1, C-type lectin domain family 4 member E (Homo sapiens); assay: Agonist activity at human mincle coupled with FcRgamma expressed in 2B4-NFAT-GFP reporter cells after 18 hrs by flow cytometric analysis; format: cell-based
Summary of the method: (§3)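 2B4 NFAT-GFP reporter cells expressing mouse or human Mincle plus FcRγ were placed on plates coated with ligand at 0.01, 0.1 or 1 nmol/well; cells expressing FcRγ only served as negative control. Ligand was coated from isopropanol, 0.05 mM, and solvent evaporated. After 18 h, cells were harvested, stained with propidium iodide and GFP read by flow cytometry. Mean of three experiments in duplicate (±SEM).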

[11] = target: T2, C-type lectin domain family 4 member E (Mus musculus); assay: Agonist activity at mincle in wild type C57BL/6 mouse GM-CSF derived BMDM assessed as increase in TNF release at 0.1 to 1 nmol after 24 hrs by sandwich ELISA; summary of the method: as §1
[12] = target: T2, C-type lectin domain family 4 member E (Mus musculus); assay: Agonist activity at mouse mincle coupled with FcRgamma expressed in 2B4-NFAT-GFP reporter cells after 18 hrs by flow cytometric analysis; format: cell-based; summary of the method: as §3
Mus musculus [13] = organism: Mus musculus; assay: Adjuvant activity in immunized C57BL/6 mouse assessed as increase in OVA-specific IgG2b production in serum at 0.3 umol treated with ovalbumin for 7 days followed by stimulation with OVA for 7 days and restimulation with OVA measured 24 to 48 hrs post OVA challenge; format: functional
[14] = target: T2, C-type lectin domain family 4 member E (Mus musculus); assay: Agonist activity at mincle in wild type C57BL/6 mouse GM-CSF derived BMDM assessed as increase in MIP2 release at 0.1 to 1 nmol after 24 hrs by sandwich ELISA; summary of the method: as §1
Mus musculus [15] = organism: Mus musculus; assay: Adjuvant activity in immunized C57BL/6 mouse assessed as increase in OVA-specific IgG2c production in serum at 0.3 umol treated with ovalbumin for 7 days followed by stimulation with OVA for 7 days and restimulation with OVA measured 24 to 48 hrs post OVA challenge relative to control; format: functional
Th17 = assay: Immunostimulatory activity in OT-2 TCR transgenic mouse CD4+ Th17 cells co-cultured with C57BL/6 mouse BMDM assessed as increase in ovalbumin-specific IL-17 release at 0.1 nmol after 48 hrs by ELISA; format: functional, cell-based; summary of the method: as §2

In the case of `CCCCCCCCCCCCCCCCCCOc1ccc(C(=O)OC[C@H]2O[C@H](O[C@H]3O[C@H](COC(=O)c4ccc(OCCCCCCCCCCCCCCCCCC)cc4O)[C@@H](O)[C@H](O)[C@H]3O)[C@H](O)[C@@H](O)[C@@H]2O)c(O)c1`, the Activity [1] is reported as “Active”, the Activity (BMDM [2]) is reported as “inactive” and the Activity (Mus musculus [3]) is reported as “inactive”. The “fold change (FC)” value (Mus musculus [4]) was 2, the Activity (BMDM [5]) was “inactive” and the Activity [6] was “Active”. For the same compound, the Activity [7] was “Active”, the Activity (BMDM [8]) was “inactive” and the Activity (Th1) was “inactive”. The Activity (BMDM [9]) was “inactive”, the Activity [10] was “Dose-dependent effect” and the Activity [11] was “Active”. The Activity [12] was “Dose-dependent effect”, the Activity (Mus musculus [13]) was “Active” and the Activity [14] was “Active”. The “fold change (FC)” value (Mus musculus [15]) was 3 and the Activity (Th17) was “Active”.
